# Reference: publication PMC4517987 (Bioorganic & medicinal chemistry, 2015)
# Where a name gives a salt, the structure may show the parent alone.
# How the values were obtained:
# Plasmodium yoelii = settings: murine model of Plasmodium yoelii; ref unpublished observations; cited from earlier work
# [1] = system: late (>90% stage IV/V) gametocytes of P. falciparum (NF54-Mal8p1.16-GFP-Luc); test: Gametocytocidal luciferase reporter assay, late gametocytes; assay type: cell-based, Plasmodium falciparum; settings: 5 µM, 48 h, inhibition of luciferase readout
# How it was run: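 Gametocytes induced from synchronized asexual cultures in the NF54-Mal8p1.16-GFP-Luc line: glucose-free medium under hypoxia, with daily changes, and 50 mM N-acetyl glucosamine on days 1–4 to remove asexual forms. Assays set up on day 10 in triplicate at 2% gametocytemia and 2% hematocrit, 48 h, 37 °C, hypoxic. Luciferin added to lysates at room temperature and luminescence read with 10 s integration; % inhibition derived.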
# HepG2 cells [2] = test: Cytotoxicity against HepG2 cells, lactate dehydrogenase; assay type: cell-based, human; settings: GI50 mammalian cell (HepG2)/IC50 P. falciparum (3D7)
# β-hematin formation = test: NP-40 mediated β-hematin formation assay; assay type: biochemical
# [3] = system: intraerythrocytic P. falciparum parasites; test: Flow cytometric analysis of nuclear content and parasitemia; assay type: cell-based, Plasmodium falciparum; settings: 1 × IC90, continuous treatment for 96 h
# How it was run: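 Intraerythrocytic parasites (2% parasitemia, 2% hematocrit) treated in duplicate, with untreated (DMSO) controls. Samples taken at 24, 48, 72 and 96 h. Nuclear content (1 N rings/early trophozoites, 2 N trophozoites, >2 N schizonts) and parasitemia measured from SYBR Green I fluorescence by flow cytometry in the FITC channel (488 nm excitation; 502 nm long-pass and 530 nm band-pass emission).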
# HepG2 cells [4] = settings: HepG2 vs P. falciparum; cited from earlier work
# [5] = system: intraerythrocytic P. falciparum 3D7; settings: cited from earlier work
structure (smiles),measurement,setting,value
C(CCCNCCCNCC1CCCCCC1)CCCNCCCNCC1CCCCCC1 [Compound 5],Reduction of parasitemia and extension of life span,Plasmodium yoelii,as effective as pyrimethamine at reducing parasitemia and extending life span
"S=C(NCCCNCCCCCNCCCNC(=S)NC(c1ccccc1)c1ccccc1)NC(c1ccccc1)c1ccccc1 [Compound 9, 1,13-Bis-{3-[1-(1’,1’-diphenylmethyl)thiourea]}-4,10-diazatridecane dihydrochloride]","Gametocytocidal activity, late-stage gametocytes",[1],fully inhibitory
"S=C(NCCCNCCCCCNCCCNC(=S)NCC(c1ccccc1)c1ccccc1)NCC(c1ccccc1)c1ccccc1 [Compound 10, 1,13-Bis-{3-[1-(2′,2′-diphenylethyl)thiourea]}-4,10-diazatridecane dihydrochloride]",Selectivity index (SI),HepG2 cells [2],> 1000
"S=C(NCCCNCCCCCNCCCNC(=S)NCCC(c1ccccc1)c1ccccc1)NCCC(c1ccccc1)c1ccccc1 [Compound 11, 1,13-Bis-{3-[1-(3′,3′-diphenylpropyl)thiourea]}-4,10-diazatridecane dihydrochloride]","Gametocytocidal activity, late-stage gametocytes",[1],fully inhibitory
"O=C(NCCCNCCCCCNCCCNC(=O)NCc1ccccc1)NCc1ccccc1 [Compound 13, 1,13-Bis-{3-[1-(benzyl)urea]}-4,10-diazatridecane dihydrochloride]","β-hematin formation inhibition, concentration without activity",β-hematin formation; no activity even at 1 mM,> 1 mM
"O=C(NCCCNCCCCCNCCCNC(=O)NCC(c1ccccc1)c1ccccc1)NCC(c1ccccc1)c1ccccc1 [Compound 15, 1,13-Bis-{3-[1-(2′,2′-diphenylethyl)urea]}-4,10-diazat-ridecane dihydrochloride]",Time to complete cessation of parasite proliferation,[3],≤ 24 h
"O=C(NCCCNCCCCCNCCCNC(=O)NCCC(c1ccccc1)c1ccccc1)NCCC(c1ccccc1)c1ccccc1 [Compound 16, 1,13-Bis-{3-[1-(3′,3′-diphenylpropyl)urea]}-4,10-diazatridecane dihydrochloride]",IC50,"β-hematin formation; read-out: β-hematin formation inhibition IC50, NP-40 mediated, n = 3",> 400 µM
same,Time to complete cessation of parasite proliferation,[3],≤ 24 h
S=C(NCCCNCCCCCCNCCCNC(=S)NCc1ccccc1)NCc1ccccc1 [Compound 28],Selectivity (SI) compared to HepG2 cells (previously reported analogues),HepG2 cells [4],> 1000
O=C(NCCCNCCCCCCCNCCCNC(=O)NC(c1ccccc1)c1ccccc1)NC(c1ccccc1)c1ccccc1 [Compound 29],Selectivity (SI) compared to HepG2 cells (previously reported analogues),HepG2 cells [4],> 1000
CCCNC(=O)NCCCNCCCCCCNCCCNC(=O)NCCC [Compound 53],P. falciparum IC50 (previously reported analogues),[5],inactive
CCNC(=O)NCCCNCCCCCCNCCCNC(=O)NCC [Compound 54],P. falciparum IC50 (previously reported analogues),[5],inactive
